Many of the other results were omitted from the sample, so hits are more common in it than they were.
Candida biofilm = clotrimazole potentiators killing Candida biofilms, primary screen, with clotrimazole, Alamar Blue. inhibition, % at 6 µM. C. albicans biofilm + clotrimazole. AID 834, 2007. 0.14% of 85,000 active;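 active means inhibition above 20%; inactive means inhibition below 20%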;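 further: preformed 24 hr biofilms exposed to compound for 48 hr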
HCT116 bCat-KO = primary screen for growth suppressors in beta-catenin knockout HCT116 cells (colon tumor, human). HCT116 beta-catenin knockout viability, CellTiter-Glo, 60 h; active compounds read low. viability, % at 10 µM. 1.5% of 140,000 active. AID 818, 2007;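 active means viability at or under a set limit, the compound median less 4 SD, cut at about 6% in these data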
Fibroblast inh = antiproliferative effect on LL 47 fibroblasts – human, LL 47 cells, CellTiter-Glo luminescence, primary screen. LL 47 human lung fibroblast viability, ATP luminescence; active compounds read low. viability, % at 10 µM. 1.1% of 85,000 active;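 active means viability at or below 50% in the single dose screen; inactive means viability above 50%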;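 further: compound exposure lasted 72 h before the ATP readout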
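material = human LL 47 lung fibroblast cells | dosing = compounds added from tenfold dosing solution, 0.1% DMSO final | timing = overnight cell rest, 72 h compound treatment at 37 °C | measured by = CellTiter-Glo luminescence measuring cellular ATP | evaluation = % viability versus median cells-only luminescence | control set = cell-only wells, no compound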
H69AR inhibit = proliferation blockers of H69AR lung cancer cells, primary screen, cell-based, human, 86K library. H69AR lung tumor viability, ATP luminescence, 72 h; active compounds read low. viability, % at 10 µM. 6% of 85,000 active. AID 598, 2007;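 active means viability at or below 40%; inactive means viability above 40%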;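 further: multidrug resistant small cell line overexpressing MRP-1 efflux transporter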
HUVEC inhibit = inhibitors of HUVEC proliferation, primary screen, cell-based, 384-well; CellTiter-Glo luminescence, 72 h; active compounds read low; viability, % at 10 µM (by protocol); 1.1% of 86,000 active; AID 648, 2007;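 active means viability at or below 30%; inactive means viability above 30%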
PTEN del growth = growth suppression of PTEN-null HCT116, primary screen, cell-based, CellTiter-Glo | 1.2% of 140,000 active | AID 827, 2007 | HCT116 PTEN-null viability, 60 h; active compounds read low | viability, % at 10 µM;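 active means viability at or below a set limit, 4 SD under the median of all tested compounds, cut at about 3.7% in these data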;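 further: PTEN knockout HCT116 line with beta catenin targeted HCT116 as companion control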
Of the large screens only hits and unclear results are named; the others gave an inactive call.

C/C(=N\NC(=O)CCCOc1ccc(Cl)cc1C)c1ccc(C)o1	none (no result: Candida biofilm, Fibroblast inh, H69AR inhibit, HUVEC inhibit)
COC(=O)Nc1sc2c(c1C(=O)NCc1ccco1)CCCC2	none
COC(=O)c1ccc(/C=C/C(=O)c2cccc(OC)c2)cc1	HCT116 bCat-KO 2.1, PTEN del growth 1.9 (no result: Candida biofilm, Fibroblast inh, H69AR inhibit, HUVEC inhibit)
Cc1ccc2nc(/C(C#N)=C\c3ccc(N4CCCCC4)c([N+](=O)[O-])c3)[nH]c2c1	H69AR inhibit 18
O=C(Oc1c(Cl)cc(Cl)c2cccnc12)c1ccco1	HCT116 bCat-KO 3.5, Fibroblast inh 43, H69AR inhibit 1.8
Cc1ccc(N2C(=O)NC(C(F)(F)F)(C(F)(F)F)C3=C2CC(C)(C)CC3=O)cc1	none (no result: Candida biofilm, Fibroblast inh, H69AR inhibit, HUVEC inhibit)
Cc1ccc(-c2cc(C(F)F)n3ncc(C(=O)Nc4ccc(S(=O)(=O)Nc5ccccc5C)cc4)c3n2)cc1	none (no result: Candida biofilm, Fibroblast inh, H69AR inhibit, HUVEC inhibit)
CC(C)OCCCNC(=O)CN1C(=O)/C(=C/c2ccccc2)Sc2ccccc21	none (no result: Candida biofilm, Fibroblast inh, H69AR inhibit, HUVEC inhibit)
Cc1ccc(NC(=O)c2c(O)c3ccccc3n(C)c2=O)nc1	Fibroblast inh 31, H69AR inhibit 13
CCn1cc(C(=O)NCc2cccc(F)c2)c(=O)c2cc(F)c(N3CCN(C(=O)c4ccco4)CC3)cc21	H69AR inhibit 16
COC(=O)c1c(NC(=O)CN2CCN(Cc3ccc4c(c3)OCO4)CC2)sc(C)c1C	H69AR inhibit 1.9
COC(=O)C1=C(Nc2ccc(C)cc2)C=C(C)C(C(=O)OC)C1c1ccc(OC)cc1 (stereo not given)	H69AR inhibit 24
Cc1cc(C)n(-c2nc(SCCN(C)C)c3c4c(sc3n2)CCCC4)n1	HCT116 bCat-KO 3.0, Fibroblast inh 3.0, H69AR inhibit 2.7, HUVEC inhibit 2.3, PTEN del growth 2.0
COc1ccc(C(=O)/C=C/c2ccc(N3CCCCC3)c([N+](=O)[O-])c2)cc1	none (no result: Candida biofilm, Fibroblast inh, H69AR inhibit, HUVEC inhibit)
CC(C)(C)NC(=O)c1cccc(NC(=O)c2ccc(NC(=O)c3ccco3)cc2)c1	H69AR inhibit 33
CONC(=O)C1CCN(C(=O)OCc2ccccc2)CC1	none (no result: Candida biofilm, Fibroblast inh, H69AR inhibit, HUVEC inhibit)
Cc1ccc(-n2ncc3c(=O)[nH]c(SC(C)C)nc32)cc1	none
CN1CCN(CCCc2c3c(cc4c2CCC4)CCC3)CC1	none (no result: Candida biofilm, Fibroblast inh, H69AR inhibit, HUVEC inhibit)
O=C(CN1CCN(S(=O)(=O)c2cc(Cl)ccc2Cl)CC1)Nc1ccc2c(c1)OCCO2	H69AR inhibit 35
COc1ccc(-c2cc(C(=O)Nc3c(C)nn(Cc4ccccc4Cl)c3C)no2)cc1OC	H69AR inhibit 19.5
O=C(Nc1nnc(-c2ccccc2Cl)o1)c1ccco1	none
COc1cc(/C=C2/C(=N)N3C=CSC3=NC2=O)ccc1OCCCOc1cc(C)ccc1C	H69AR inhibit 19.1, HUVEC inhibit 15.2
O=S(=O)(NC1c2cccc3cccc(c23)C1Sc1ncccn1)c1ccccc1 (stereo not given)	none (no result: Candida biofilm, Fibroblast inh, H69AR inhibit, HUVEC inhibit)
CC(C)Sc1nc2c(cnn2-c2ccccc2)c(=O)[nH]1	none
O=C(CSc1ncnc2c1oc1ccccc12)Nc1cccc(C(F)(F)F)c1	H69AR inhibit 17
COc1ccccc1NC(=O)CSC(N)=O	H69AR inhibit 28
O=C(Cc1ccccc1)Nc1nc2ccccc2[nH]1	none
O=C(C1c2ccccc2Oc2ccccc21)N1CCN(c2ccc(Cl)cc2)CC1	H69AR inhibit 39
COCCCNC(=O)c1ccccc1NS(=O)(=O)c1ccc(C)cc1	none
CC1=C(CC(=O)c2ccc(Cl)cc2)C(=O)c2ccccc2C1=O	HCT116 bCat-KO 3.7, PTEN del growth 1.9 (no result: Candida biofilm, Fibroblast inh, H69AR inhibit, HUVEC inhibit)
O=C(CSCc1cccc(Br)c1)NC1CC1	none (no result: Candida biofilm, Fibroblast inh, H69AR inhibit, HUVEC inhibit)
COc1ccc2oc(=O)c(C(=O)N3CCN(C45CC6CC(CC(C6)C4)C5)CC3)cc2c1	none (no result: HCT116 bCat-KO, PTEN del growth)
CCOC(=O)c1ccc(S(=O)(=O)N2CCC(C(=O)O)CC2)cc1	none (no result: Candida biofilm, Fibroblast inh, H69AR inhibit, HUVEC inhibit)
COc1ccc(C2CC3(CC(C)(C)NC(SC)=N3)Oc3cc(O)cc(C)c32)cc1 (stereo not given)	none (no result: Candida biofilm, Fibroblast inh, H69AR inhibit, HUVEC inhibit)
COc1ccc(-n2c(CNc3ccc(C)cc3)nnc2SCC(=O)Nc2nc(-c3ccccc3)cs2)cc1	HCT116 bCat-KO 0.8, PTEN del growth 0.4 (no result: Candida biofilm, Fibroblast inh, H69AR inhibit, HUVEC inhibit)

Source: PubChem BioAssay (several laboratories)
